# Laboratory results taken from ChEMBL document CHEMBL1140861, “Short antisense oligonucleotides with novel 2'-4' conformationaly restricted nucleoside analogues show improved potency without increased toxicity in animals” (J Med Chem, 2009).
# Activity calls are given as the source filed them. The rule behind the calls is not given here.
# Experiments:
# Mus musculus [1] = assay: Toxicity in BALB/c mouse assessed as increase in liver weight at 4.7 mg/kg, ip administered twice a week for 3 weeks measured after 72 hrs of last dose; type: organism-based; design: dose 4.7 mg/kg, route intraperitoneal; settings: in vivo
# Procedure, shortened: (§1)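 Male Balb/c mice, 6 weeks old, dosed ip twice weekly for 3 weeks at 0.5, 1.5, 4.7 and 15 mg/kg (two ASOs) or 0.7, 2.3, 7.2 and 23 mg/kg (MOE control); sacrificed 72 h after last dose; ALT, liver PTEN mRNA, liver and spleen weights and body weight gain assessed; ED50 derived; errors as sd.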
# Mus musculus [2] = assay: Toxicity in BALB/c mouse assessed as reduction in body weight at 1.5 mg/kg, ip administered twice a week for 3 weeks measured after 72 hrs of last dose; type: organism-based; design: dose 1.5 mg/kg, route intraperitoneal; settings: in vivo; procedure, shortened: as §1
# Mus musculus [3] = assay: Reduction of PTEN mRNA level in ip dosed BALB/c mouse liver after 72 hrs; type: functional
# Mus musculus [4] = assay: Hepatotoxicity in BALB/c mouse assessed as increase in liver ALT level at 100 mg/kg, ip after 72 hrs; type: toxicity, organism-based; design: dose 100 mg/kg, route intraperitoneal; settings: in vivo
# Procedure, shortened: (§2)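 Balb/c mice, 6 weeks old, n = 4 per dose group, single ip doses of 32, 66 or 100 mg/kg; killed 72 h after administration; serum ALT and liver PTEN mRNA quantified after sacrifice; errors as sd.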
# Mus musculus [5] = assay: Hepatotoxicity in BALB/c mouse assessed as increase in liver ALT level at 15 mg/kg, ip administered twice a week for 3 weeks measured after 72 hrs of last dose; type: toxicity, organism-based; design: dose 15 mg/kg, route intraperitoneal; settings: in vivo; procedure, shortened: as §1
# Mus musculus [6] = assay: Metabolic stability in BALB/c mouse liver assessed as antisense oligonucleotide level at 18 mg/kg; type: ADME, organism-based; design: dose 18 mg/kg; settings: in vivo
# Mus musculus [7] = assay: Hepatotoxicity in BALB/c mouse assessed as increase in liver ALT level at 1.5 mg/kg, ip administered twice a week for 3 weeks measured after 72 hrs of last dose; type: toxicity, organism-based; design: dose 1.5 mg/kg, route intraperitoneal; settings: in vivo; procedure, shortened: as §1
# Mus musculus [8] = assay: Toxicity in BALB/c mouse assessed as reduction in body weight at 0.5 mg/kg, ip administered twice a week for 3 weeks measured after 72 hrs of last dose; type: organism-based; design: dose 0.5 mg/kg, route intraperitoneal; settings: in vivo; procedure, shortened: as §1
# Mus musculus [9] = assay: Toxicity in BALB/c mouse assessed as reduction in body weight at 15 mg/kg, ip administered twice a week for 3 weeks measured after 72 hrs of last dose; type: organism-based; design: dose 15 mg/kg, route intraperitoneal; settings: in vivo; procedure, shortened: as §1
# Mus musculus [10] = assay: Reduction of PTEN level in ip dosed BALB/c mouse liver at 37 mg/kg by Western blot analysis; type: functional, organism-based; design: dose 37 mg/kg
# Mus musculus [11] = assay: Toxicity in BALB/c mouse assessed as reduction in body weight at 4.7 mg/kg, ip administered twice a week for 3 weeks measured after 72 hrs of last dose; type: organism-based; design: dose 4.7 mg/kg, route intraperitoneal; settings: in vivo; procedure, shortened: as §1
# Mus musculus [12] = assay: Reduction of PTEN mRNA level in BALB/c mouse liver at 66 mg/kg, ip after 72 hrs; type: functional, organism-based; design: dose 66 mg/kg; procedure, shortened: as §2
# Mus musculus [13] = assay: Toxicity in BALB/c mouse assessed as increase in liver weight at 15 mg/kg, ip administered twice a week for 3 weeks measured after 72 hrs of last dose; type: organism-based; design: dose 15 mg/kg, route intraperitoneal; settings: in vivo; procedure, shortened: as §1
# Mus musculus [14] = assay: Hepatotoxicity in BALB/c mouse assessed as increase in liver ALT level at 4.7 mg/kg, ip administered twice a week for 3 weeks measured after 72 hrs of last dose; type: toxicity, organism-based; design: dose 4.7 mg/kg, route intraperitoneal; settings: in vivo; procedure, shortened: as §1
# Mus musculus [15] = assay: Toxicity in BALB/c mouse assessed as increase in spleen weight at 15 mg/kg, ip administered twice a week for 3 weeks measured after 72 hrs of last dose; type: organism-based; design: dose 15 mg/kg, route intraperitoneal; settings: in vivo; procedure, shortened: as §1
# Mus musculus [16] = assay: Toxicity in BALB/c mouse assessed as increase in spleen weight at 1.5 mg/kg, ip administered twice a week for 3 weeks measured after 72 hrs of last dose; type: organism-based; design: dose 1.5 mg/kg, route intraperitoneal; settings: in vivo; procedure, shortened: as §1
# Mus musculus [17] = assay: Toxicity in BALB/c mouse assessed as increase in liver weight at 1.5 mg/kg, ip administered twice a week for 3 weeks measured after 72 hrs of last dose; type: organism-based; design: dose 1.5 mg/kg, route intraperitoneal; settings: in vivo; procedure, shortened: as §1
# Mus musculus [18] = species on record: Mus musculus; assay: Binding affinity to mouse PTEN mRNA assessed as melting temperature
# Procedure, shortened: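 Tm of ASO–RNA duplex, i.e. melting temperature of the ASO hybridised to its complementary RNA.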
# Mus musculus [19] = assay: Toxicity in BALB/c mouse assessed as increase in spleen weight at 4.7 mg/kg, ip administered twice a week for 3 weeks measured after 72 hrs of last dose; type: organism-based; design: dose 4.7 mg/kg, route intraperitoneal; settings: in vivo; procedure, shortened: as §1
# Mus musculus [20] = assay: Toxicity in BALB/c mouse assessed as increase in liver weight at 0.5 mg/kg, ip administered twice a week for 3 weeks measured after 72 hrs of last dose; type: organism-based; design: dose 0.5 mg/kg, route intraperitoneal; settings: in vivo; procedure, shortened: as §1
# Mus musculus [21] = assay: Toxicity in BALB/c mouse assessed as increase in spleen weight at 0.5 mg/kg, ip administered twice a week for 3 weeks measured after 72 hrs of last dose; type: organism-based; design: dose 0.5 mg/kg, route intraperitoneal; settings: in vivo; procedure, shortened: as §1
# Mus musculus [22] = assay: Hepatotoxicity in BALB/c mouse assessed as increase in liver ALT level at 0.5 mg/kg, ip administered twice a week for 3 weeks measured after 72 hrs of last dose; type: toxicity, organism-based; design: dose 0.5 mg/kg, route intraperitoneal; settings: in vivo; procedure, shortened: as §1
# Mus musculus [23] = assay: Reduction of PTEN mRNA level in ip dosed BALB/c mouse liver administered twice a week for 3 weeks measured after 72 hrs of last dose; type: functional; procedure, shortened: as §1
# Mus musculus [24] = assay: Reduction of PTEN mRNA expression in ip dosed BALB/c mouse administered twice a week for 3 weeks assessed as antisense oligonucleotide level in liver measured after 72 hrs of last dose; type: functional, organism-based
# bEND = assay: Reduction in mouse PTEN mRNA level expressed in mouse bEND cells; type: functional, cell-based
# Procedure, shortened: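 bEND mouse brain endothelial cells transfected with ASO using lipofectin; PTEN mRNA reduction measured over a dose range; IC50 taken from dose-response curves.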
# Mus musculus [25] = assay: Reduction of PTEN mRNA level in BALB/c mouse liver at 100 mg/kg, ip after 72 hrs; type: functional; procedure, shortened: as §2
# Mus musculus [26] = assay: Reduction of PTEN mRNA level in BALB/c mouse liver at 32 mg/kg, ip after 72 hrs; type: functional, organism-based; design: dose 32 mg/kg; procedure, shortened: as §2
compound,measurement,setting,value
Cc1cn([C@@H]2O[C@@]3(COP(O)(=S)O[C@H]4[C@H]5O[C@@H](C)[C@]4(COP(O)(=S)O[C@H]4C[C@H](n6cc(C)c(=O)[nH]c6=O)O[C@@H]4COP(O)(=S)O[C@H]4[C@@H](O)[C@H](n6cnc7c6N=CNC7N)O[C@@H]4COP(O)(=S)O[C@H]4[C@@H](O)[C@H](n6cnc7c(=O)[nH]c(N)nc76)O[C@@H]4COP(O)(=S)O[C@H]4[C@@H](O)[C@H](n6ccc(N)nc6=O)O[C@@H]4COP(O)(=S)O[C@H]4[C@@H](O)[C@H](n6cnc7c(N)ncnc76)O[C@@H]4COP(O)(=S)O[C@H]4[C@@H](O)[C@H](n6ccc(N)nc6=O)O[C@@H]4COP(O)(=S)O[C@H]4[C@@H](O)[C@H](n6cc(C)c(=O)[nH]c6=O)O[C@@H]4COP(O)(=S)O[C@H]4[C@@H](O)[C@H](n6cnc7c(=O)[nH]c(N)nc76)O[C@@H]4COP(O)(=S)O[C@H]4[C@@H](O)[C@H](n6cnc7c(=O)[nH]c(N)nc76)O[C@@H]4COP(O)(=S)O[C@H]4[C@@H](O)[C@H](n6ccc(N)nc6=O)O[C@@H]4COP(O)(=S)O[C@H]4[C@H]6O[C@@H](C)[C@]4(COP(O)(=S)O[C@H]4[C@H]7O[C@@H](C)[C@]4(COP(=O)(O)O)O[C@H]7n4ccc(=O)[nH]c4=O)O[C@H]6n4cc(C)c(N)nc4=O)O[C@H]5n4ccc(=O)[nH]c4=O)[C@H](C)O[C@@H]2[C@@H]3O)c(=O)nc1N (stereo partly drawn),Activity,Mus musculus [1],Non-toxic
same,Activity,Mus musculus [2],Toxic
same,ED50,Mus musculus [3],9 mg/kg
same,Activity,Mus musculus [4],Non-toxic
same,Activity,Mus musculus [5],Toxic
same,Stability,Mus musculus [6],25 µg/g
same,Activity,Mus musculus [7],Toxic
same,Activity,Mus musculus [8],Toxic
same,Activity,Mus musculus [9],Toxic
same,Activity,Mus musculus [10],Active
same,Activity,Mus musculus [11],Toxic
same,Activity,Mus musculus [12],Active
same,Activity,Mus musculus [13],Non-toxic
same,Activity,Mus musculus [14],Toxic
same,Activity,Mus musculus [15],Non-toxic
same,Activity,Mus musculus [16],Non-toxic
same,Activity,Mus musculus [17],Non-toxic
same,Tm,Mus musculus [18],59.1 °C
same,Activity,Mus musculus [19],Non-toxic
same,Activity,Mus musculus [20],Non-toxic
same,Activity,Mus musculus [21],Non-toxic
same,Activity,Mus musculus [22],Toxic
same,ED50,Mus musculus [23],2.4 mg/kg
same,EC50,Mus musculus [24],6.3 µg/g
same,IC50,bEND,5.8 nM
same,Activity,Mus musculus [25],Active
same,Activity,Mus musculus [25]; route intraperitoneal,>90%
same,Activity,Mus musculus [26],Active
